Results published in ChEMBL document CHEMBL1130251, “Enzymatic properties of the unnatural beta-L-enantiomers of 2',3'-dideoxyadenosine and 2',3'-didehydro-2',3'-dideoxyadenosine” (J Med Chem, 1997).

Legend:
[1] = compound: Nc1ncnc2c1ncn2[C@H]1C=C[C@@H](CO)O1; assay: (§1) Inhibitory activity against bovine liver adenosine Kinase; NS, […]=nonsubstrate, noninhibitor/inhibitor; conditions: Bos taurus
Method in brief: (§2)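 Adenosine kinase purified from bovine liver, 0.38–7.6 μg·mL⁻¹, at 37 °C. Medium: 100 mM Tris HCl pH 7.4, 100 mM KCl, 4.8 mg·mL⁻¹ BSA, 0.5 mM MgCl2, 1 mM ATP, test nucleoside. 5'-Phosphorylation monitored by C-18 HPLC (phosphate pH 6/acetonitrile gradient). Inhibition assessed against 50 μM adenosine.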

[2] = compound: Nc1ncnc2c1ncn2[C@H]1CC[C@@H](CO)O1; assay: as §1; conditions: Bos taurus; method in brief: as §2

B1: Adenosine kinase (Toxoplasma gondii), Q9TVW2 (protein)
chain: MAVDSSNSATGPMRVFAIGNPILDLVAEVPSSFLDEFFLKRGDATLATPEQMRIYSTLDQFNPTSLPGGSALNSVRVVQKLLRKPGSAGYMGAIGDDPRGQVLKELCDKEGLATRFMVAPGQSTGVCAVLINEKERTLCTHLGACGSFRLPEDWTTFASGALIFYATAYTLTATPKNALEVAGYAHGIPNAIFTLNLSAPFCVELYKDAMQSLLLHTNILFGNEEEFAHLAKVHNLVAAEKTALSTANKEHAVEVCTGALRLLTAGQNTGATKLVVMTRGHNPVIAAEQTADGTVVVHEVGVPVVAAEKIVDTNGAGDAFVGGFLYALSQGKTVKQCIMCGNACAQDVIQHVGFSLSFTSLPC
B1 was tested, and the Km [1] was “NS, NI/Ado” and the Km [2] was “NS, NI/Ado”.
